STAT1 act – STAT1 signaling activation. NIH 3T3 STAT1-luciferase reporter, IFN-gamma, luminescence; 100% = IFN-gamma alone, no compound. activation (% of control), % at 5.5 µM. 200,000 compounds, 2.6% hits. AID 932;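 active = activation above the screen-wide mean activation plus 3 SD, cut at about 130% in these data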;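 also: raw ratio to IFN-gamma control signal so 100% means no change and 0% no light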
Wee1 degr inh – inhibitors of human Wee1 degradation; P30291; HeLa Luc-Wee1K328M stability, luciferase luminescence; 100% = proteasome inhibitor MG132 effect; reporter increase, % at 5 µM; 220,000 compounds, 1.2% hits;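 active = activation above the mean of all tested compounds plus 3 SD, set per screening run, cut at about 8.8% in these data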;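 also: cells exposed to compound for 20 h before luminescence read; 0% = DMSO alone and 100% = MG132 at 30 µM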
APP 5'UTR act – APP 5'UTR luciferase reporter activation. SH-SY5Y APP 5'UTR luciferase reporter, luminescence; zero percent = DMSO vehicle wells. activation, % at 2 µM. 190,000 compounds, 1% hits;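 active = activation above a set limit, based on mean plus 3 SD of controls, cut at about 140% in these data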
MDM2 E3 inh – Mdm2 E3 ligase (human) inhibition | signal enhancement, % at 5 µM | cell-based MDM2 ubiquitination luciferase reporter, 2 h; 0 = plate control, 100 = twice control, blank-subtracted | 210,000 compounds, 0.11% hits | Q00987 | AID 1230;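 active = signal enhancement of 30% or more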;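 also: luminescence tracks abundance of the self-degrading MDM2-luciferase fusion protein; higher signal means inhibition of MDM2 E3 ligase activity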
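Test system: mammalian cells stably expressing self-ubiquitinating, self-degrading MDM2 E3–luciferase fusion; Amount: 2000 cells in each well; Medium: DMEM; Schedule: 4 h settle plus 2 h compound, 37 °C; Technique: SteadyLite luciferase luminescence after 15 min room-temperature reagent incubation; Benchmarks: plate control and blank wells.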
p97 inhibitor – inhibitors of human p97 ATPase; 220,000 compounds, 0.42% hits; AID 1481; recombinant p97 ATPase, Kinase-Glo ATP luminescence, 3 h; inhibition, % at 8 µM; in the data active = inhibition above about 15%;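 also: 0% = DMSO vehicle and 100% = wells lacking enzyme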
NF-kB neuron act – NF-kB expression increase, human neuronal cells; fold change at 12.5 µM; AID 1239; NF-kB reporter expression; stronger effect = higher value; 190,000 compounds, 1.6% hits; in the data active = fold change above about 3.3
Wee1 stab conf – human Wee1 degradation inhibition, confirmation; shares compounds with Wee1 degr inh; HeLa Luc-Wee1K328M degradation, luminescence; vehicle 0%, proteasome-blocked wells 100%; activation, % at 5 µM; 1,100 compounds, 4% hits; in the data active = activation above about 8.9%
Starred values were filed as active, the others as inactive. A selection: hits, their analogues and other compounds. The true share with any hit is near 4.6%.

COC(=O)Cn1c(CCS(=O)(=O)c2ccc(C)c(C)c2)nc2ccccc21 was read as STAT1 act 96, Wee1 degr inh -2, APP 5'UTR act -7, MDM2 E3 inh -7, p97 inhibitor 1 and NF-kB neuron act 1.4.
Cn1c(NC(=O)Cc2cccc3ccccc23)cc(=O)n(C)c1=O was read as STAT1 act 104, Wee1 degr inh 13*, APP 5'UTR act -12, MDM2 E3 inh -7, p97 inhibitor 4, NF-kB neuron act 0.9 and Wee1 stab conf -2.
For CCOC(=O)N/N=C(/C)c1ccc(N2C(=O)C3CCCCC3C2=O)cc1 (centres undefined) the results were STAT1 act 95, Wee1 degr inh 0, APP 5'UTR act 3, MDM2 E3 inh -1, p97 inhibitor 3 and NF-kB neuron act 1.1.
For COc1cc(/C=N/NC(=O)c2cc(C3CC3)[nH]n2)ccc1O the results were Wee1 degr inh 12*, MDM2 E3 inh -7, p97 inhibitor 0 and Wee1 stab conf -1.
For O=C(O)COc1ccccc1/C=N/NC(=O)CN1CCN(Cc2ccc(Cl)cc2)CC1 the results were Wee1 degr inh 25*, MDM2 E3 inh -73, p97 inhibitor 6 and Wee1 stab conf 2.
O=S(=O)(c1ccc(Cl)cc1Cl)n1ccc2cccnc21 was read as STAT1 act 91, Wee1 degr inh 12*, APP 5'UTR act 15, MDM2 E3 inh -15, p97 inhibitor -4, NF-kB neuron act 1.2 and Wee1 stab conf 6.
`COc1ccc(OC)c(NC(=O)NCCc2cccc(Cl)c2)c1` gave STAT1 act 104, Wee1 degr inh 6, APP 5'UTR act 5, MDM2 E3 inh -3, p97 inhibitor 1 and NF-kB neuron act 0.89.
O=C(CN1CCOCC1)N/N=C/C=C/c1ccccc1 was read as STAT1 act 93, Wee1 degr inh 23*, APP 5'UTR act 0, MDM2 E3 inh -7, p97 inhibitor -3, NF-kB neuron act 1.2 and Wee1 stab conf 0.
`CCCCOc1ccc(CCC(=O)N/N=C/c2ccco2)cc1` gave Wee1 degr inh 3, MDM2 E3 inh -3 and p97 inhibitor -2.
COc1ccc(CCNC(=O)Cc2ccc(OCc3ccccc3)c(OC)c2[N+](=O)[O-])cc1OCc1ccccc1 was read as STAT1 act 84, Wee1 degr inh 1, APP 5'UTR act 14, MDM2 E3 inh -5, p97 inhibitor -4 and NF-kB neuron act 0.87.
O=C(CSc1nnc(-c2ccncc2)n1CCc1ccccc1)N1CCCC1 was read as Wee1 degr inh 12*, p97 inhibitor 3 and Wee1 stab conf 4.
`O=C(/C=C/c1ccco1)NCc1ccc2c(c1)OCO2` gave STAT1 act 96, Wee1 degr inh 1, APP 5'UTR act 9, MDM2 E3 inh -10, p97 inhibitor 5 and NF-kB neuron act 1.1.
COc1ccc2c(COC(=O)CC3Sc4ccccc4NC3=O)cc(=O)oc2c1 (centres undefined) was read as STAT1 act 99, Wee1 degr inh 11*, APP 5'UTR act -8, MDM2 E3 inh 2, p97 inhibitor 1, NF-kB neuron act 0.56 and Wee1 stab conf 1.
For Cc1ccc(C)c(N2CCN(C(=O)C34CC5CC(C3)CC(n3nnc(C)n3)(C5)C4)CC2)c1 the results were Wee1 degr inh 3, MDM2 E3 inh -11 and p97 inhibitor 0.
`CC(C)n1nc(C(=O)Nc2nnc(SCc3c(Cl)cccc3Cl)s2)c2ccccc2c1=O` gave STAT1 act 98, Wee1 degr inh -1, APP 5'UTR act -5, MDM2 E3 inh -8, p97 inhibitor -1 and NF-kB neuron act 0.76.
CC(C)(C)NC(=O)NC(=O)COC(=O)c1cc[n+]([O-])cc1 was read as STAT1 act 107, Wee1 degr inh 0, APP 5'UTR act 0, MDM2 E3 inh -3, p97 inhibitor 0 and NF-kB neuron act 1.1.
CC(=O)N(C)c1ccc(N=Nc2c(C)[nH]n(C(N)=S)c2=O)cc1 was read as STAT1 act 148*, Wee1 degr inh 17*, APP 5'UTR act 139*, MDM2 E3 inh -40, p97 inhibitor 1, NF-kB neuron act 4.5* and Wee1 stab conf 2.
